For data set [1], the system named is J774. Nature of the data set: Inhibition of LPS-stimulated iNOS protein expression in mouse J774 cells at 100 uM by Western blot analysis.
Data set [2] concerns J774. The experiment in a line: Antiinflammatory activity in mouse J774 cells assessed as inhibition of LPS-induced COX-2 protein expression at 100 uM by Western blot. (In general: Immunoblotting shows a protein as a band on a membrane.)
Data set [3] deals with J774. Nature of the data set: Antiinflammatory activity in mouse J774 cells assessed as inhibition of LPS-induced NO production at 100 uM by Griess reaction. Format: functional. The gist of the method:
(§1)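 Confluent J774 macrophages, grown 72 h in 24-well plates, were stimulated with LPS in fresh medium containing compound. Nitrite was quantified against a sodium nitrite standard. Results were given as % inhibition versus LPS alone, mean ± S.E.M.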

Data set [4] deals with J774. The experiment in a line: Antiinflammatory activity in mouse J774 cells assessed as inhibition of LPS-induced NO production at 10 uM by Griess reaction. Type of data set: functional. The essentials: as §1
On the technique in general: Griess reagent forms a coloured azo dye with nitrite.

Data set [5] relates to J774. The experiment in a line: Inhibition of LPS-stimulated IL-6 production in mouse J774 cells at 100 uM by ELISA. (ELISA stands for enzyme-linked immunosorbent assay.)
The subject of data set [6] is J774. The experiment in a line: Inhibition of LPS-stimulated IL-6 production in mouse J774 cells at 10 uM by ELISA.
Data set [7] has as its system J774. Nature of the data set: Cytotoxicity against mouse J774 cells at 100 uM by XTT assay. Type of data set: cell-based. Particulars: j774, 100 µM. The gist of the method:
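Confluent J774 monolayers were exposed to compound under the same conditions as the anti-inflammatory assays. Viability was read as mitochondrial dehydrogenase reduction of XTT to formazan.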

Data set [8] has as its system J774. Nature of the data set: Antiinflammatory activity in mouse J774 cells assessed as inhibition of LPS-induced COX-2 protein expression at 10 uM by Western blot.
Data set [9] concerns J774. Nature of the data set: Inhibition of LPS-stimulated iNOS protein expression in mouse J774 cells at 10 uM by Western blot analysis.
The target in data set [10] is Transcription factor p65 (Mus musculus) (UniProt Q04207). Nature of the data set: Inhibition of NF-kB p65 nuclear translocation in LPS-stimulated mouse J774 cells by Western blot analysis. Format: cell-based. Particulars: concentration not given here. The gist of the method: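 Nuclear extracts were prepared from LPS-treated J774 cells using hypotonic buffer A followed by high-salt buffer C (420 mM NaCl). Extract protein (20 µg) was run on 10% SDS-PAGE, blotted, and probed with anti-NF-κB p65 antibody, then detected by chemiluminescence.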
Sequence of Transcription factor p65 (Mus musculus) (Q04207 whole entry): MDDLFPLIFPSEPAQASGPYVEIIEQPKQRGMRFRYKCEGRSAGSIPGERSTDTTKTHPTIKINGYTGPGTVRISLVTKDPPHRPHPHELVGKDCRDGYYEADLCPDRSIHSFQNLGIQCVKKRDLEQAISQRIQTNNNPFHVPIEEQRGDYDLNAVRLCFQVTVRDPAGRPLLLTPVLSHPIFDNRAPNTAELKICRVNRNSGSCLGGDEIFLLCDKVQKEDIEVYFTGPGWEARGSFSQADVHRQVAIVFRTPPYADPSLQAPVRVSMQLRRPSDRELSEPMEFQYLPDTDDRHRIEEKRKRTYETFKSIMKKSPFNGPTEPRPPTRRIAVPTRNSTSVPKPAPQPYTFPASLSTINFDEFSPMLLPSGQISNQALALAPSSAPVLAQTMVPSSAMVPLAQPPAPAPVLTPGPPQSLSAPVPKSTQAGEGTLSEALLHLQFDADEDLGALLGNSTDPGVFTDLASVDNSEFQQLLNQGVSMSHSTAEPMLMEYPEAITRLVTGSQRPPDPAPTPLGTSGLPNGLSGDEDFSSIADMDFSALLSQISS

Data set [11] relates to J774. Nature of the data set: Inhibition of LPS-stimulated iNOS mRNA expression in mouse J774 cells by RT-PCR analysis. Type of data set: functional. The gist of the method: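 J774 cells were incubated for 3 h with LPS plus compound. Total RNA was extracted and reverse-transcribed, then run by real-time PCR for 40 cycles (95 °C 15 s / 60 °C 1 min), in duplicate. iNOS mRNA was quantified from a standard curve built with LPS-stimulated J774 RNA and normalised to GAPDH.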

The target in data set [12] is Transcription factor p65 (Mus musculus) (UniProt Q04207). The experiment in a line: Inhibition of NF-kB p65 nuclear translocation in LPS-stimulated mouse J774 cells at 100 uM by Western blot analysis. Type of data set: cell-based. The essentials:
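J774 murine macrophages were grown in DMEM glutamax-I with 10% heat-inactivated FBS and antibiotics for 72 h to confluence, then given compound with LPS in fresh medium. Nuclear extracts were made by hypotonic lysis followed by high-salt extraction of the nuclei. 20 µg protein was run on 10% SDS-PAGE and blotted onto nitrocellulose. Blots were probed with anti-p65 and an HRP secondary antibody, and chemiluminescence was quantified. Results are mean ± SEM.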

SMILES strings stand for the structures.

The inhibition is the change of the read-out against control, counted positive when it falls. In the case of `CCCc1cc(=O)oc2c(OC)c(O)ccc12`, the inhibition at 100 µM in data set [1] amounted to 74.6%; in data set [2], 8.6%; in data set [3] it was 83.7%; in data set [5] it was 73.4%. Also, the inhibition at 10 µM was 57% in [4], 11% in [6], -38.9% in [8] and 13.4% in data set [9]. In addition, in [7], the Activity entry is “Non-toxic”.
As for `CCc1c(C)c2ccc(O)c(C)c2oc1=O`, the inhibition at 100 µM is 65.2% in data set [1], 21% in data set [2], 87% in [3] and 94.9% in data set [5]. The inhibition at 10 µM in data set [4] was 46.5%; in data set [6], 26.1%; in data set [8], -36.8%; in data set [9] it was 18.9%. Moreover, the Activity entry in data set [7] is recorded as “Non-toxic”.
With `COc1c(O)ccc2c(-c3ccccc3)cc(=O)oc12`, the inhibition at 100 µM is 84.6% in data set [1], -34.7% in data set [2], 81.8% in data set [3] and 46.9% in [5]. Also, the inhibition at 10 µM in [4] was 71.5%; in data set [8], -59.1%; in data set [9], 55.9%. Further, the Activity result in data set [7] is “Non-toxic”.
`Cc1c(C)c2c(C)cc(O)cc2oc1=O`: the inhibition at 100 µM was found to be 94.7% in [1], 11.1% in data set [2], 92.4% in [3] and 92.2% in data set [5]. The inhibition in data set [10] was determined as 65%. For the same molecule, the values for the inhibition at 10 µM in [4], in data set [8] and in [9] were 51.8%, -31.7% and 49.6%, respectively. Besides, in data set [11], the “inhibition (INH)” value came out at 50%. In addition, the Activity result in [7] is on record as “Non-toxic”.
In the case of `Cc1cc(=O)oc2c(C)c(O)ccc12`, the inhibition at 100 µM is 61.4% in data set [1], 7.8% in data set [2], 65.7% in [3] and 82.8% in data set [5]. Also, the inhibition at 10 µM worked out at 17.3% in data set [4], 17.5% in data set [6], 2.3% in data set [8] and 20.1% in [9]. Besides, the Activity entry in data set [7] is recorded as “Non-toxic”.
As for `O=c1cc(-c2ccccc2)c2ccc(O)cc2o1`, the inhibition at 100 µM in data set [1] was 93%; in [2] it was -0.4%; in data set [3] it was 85%; in [5] it was 95.7%. Moreover, the inhibition at 10 µM in [4] was 54.8%; in [8], -47.1%; in [9] it was 46.5%. In addition, the Activity entry in data set [7] is “Non-toxic”.
On to `Cc1c(C)c2ccc(O)cc2oc1=O`, for which the inhibition at 100 µM in data set [1] came out at 85.5%; in [2], 3.7%; in data set [3], 88.9%; in data set [5], 85.7%. In addition, in [10], the inhibition was 65%. The inhibition at 10 µM is 37.6% in data set [4], 16.7% in data set [6], -57.7% in data set [8] and 28.6% in [9]. Besides, in data set [11], the “inhibition (INH)” value turned out to be 50%. The Activity entry in data set [7] is given as “Non-toxic”.
On to `Cc1cc(O)cc2oc(=O)ccc12`, for which the inhibition at 100 µM was 86.2% in [1], -60.4% in data set [2], 80% in data set [3] and 4.2% in data set [5]. Also, the inhibition at 10 µM in data set [4] is 9.2%; in data set [8], -44.1%; in [9], 2.7%. Further, the Activity result in data set [7] is on record as “Non-toxic”.
Turning to `CCCc1cc(=O)oc2cc(O)ccc12`, the inhibition at 100 µM in data set [1] was 89.7%; in [2], 25%; in data set [3] it was 67.6%; in data set [5], 88.9%. Further, the inhibition at 10 µM was 25.3% in data set [4], 25.4% in [6], -11.1% in [8] and 25.3% in data set [9]. For the same molecule, in data set [7], the Activity entry was “Non-toxic”.
On to `CCc1c(C)c2ccc(O)cc2oc1=O`, for which the figures for the inhibition at 100 µM in [1], in data set [2] and in data set [3] were 91%, -73.2% and 92.3%, respectively. Besides, in data set [10], the inhibition was 65%. Moreover, the inhibition at 10 µM in [4] is 43.3%; in [6], 27.9%; in [8], -29.9%; in data set [9], 7.5%. For the same molecule, the “inhibition (INH)” value in data set [11] came out at 50%. Also, in data set [7], the Activity entry is given as “Non-toxic”.
As to `O=c1cc(-c2ccccc2F)c2ccc(O)cc2o1`, the inhibition at 100 µM in data set [1] was 95.4%; in data set [2], -16.6%; in data set [3], 87.5%; in data set [5], 92.7%. Besides, the inhibition at 10 µM in data set [4] was 50.4%; in [6], 0.3%; in data set [8] it was -34.7%; in data set [9] it was 48.8%. The Activity entry in [7] is “Non-toxic”.
As to `O=c1ccc2ccc(O)cc2o1` [UMBELLIFERONE], the inhibition at 100 µM in data set [1] was 47.2%; in data set [2], -20.4%; in [3], 64.4%; in data set [5], 34.1%. The inhibition at 10 µM was 5.5% in data set [4], 3.2% in [6], -17.2% in [8] and 10% in data set [9]. In addition, the Activity result in [7] is “Non-toxic”.
Take `COc1c(O)ccc2c(C)c(F)c(=O)oc12`: the inhibition at 100 µM was 86.2% in data set [1], -36.8% in data set [2], 50.2% in data set [3] and 14.8% in data set [5]. The inhibition at 10 µM was 15.8% in data set [4], 10.7% in [6], -15.4% in [8] and 2.7% in data set [9]. Also, the Activity entry in data set [7] was “Non-toxic”.
In the case of `CCCc1cc(=O)oc2cc(O)cc(C)c12`, the inhibition at 100 µM in [1] was 87.8%; in data set [2], -45.6%; in data set [3] it was 62.5%; in data set [5], 54.3%. Besides, the inhibition at 10 µM in data set [4] is 38.5%; in [6] it was 12.2%; in data set [8] it was -6.8%; in data set [9] it was 7.8%. The Activity result in data set [7] is “Non-toxic”.
For `Cc1cc(=O)oc2cc(O)ccc12` [HYMECROMONE], the inhibition at 100 µM in [1] is 61.8%; in [2], 22.7%; in [3], 42.9%; in data set [5], 44.1%. Also, the inhibition at 10 µM was -14.2% in data set [4], 4.6% in data set [6], 3.2% in data set [8] and 22.1% in data set [9]. Further, the Activity result in data set [7] is listed as “Non-toxic”.
Take `Cc1c(F)c(=O)oc2cc(O)ccc12`: the inhibition at 100 µM was 53% in [1], -25.1% in data set [2], 62.8% in data set [3] and 38.1% in [5]. The inhibition at 10 µM is 7.4% in [4], 21.2% in data set [6], -2.2% in [8] and 46.5% in [9]. Further, the Activity entry in data set [7] was “Non-toxic”.
As for `Cc1cc(O)cc2oc(=O)cc(C)c12`, the inhibition at 100 µM is 74.3% in [1], -17.5% in data set [2], 71% in data set [3] and 66.4% in data set [5]. Moreover, the inhibition at 10 µM was -8.6% in data set [4], 14.5% in data set [6], -14.8% in data set [8] and -19.7% in data set [9]. In data set [7], the Activity result is “Non-toxic”.
For the molecule `S=C(S)N1CCCC1` [PYRROLIDINE DITHIOCARBAMATE], the inhibition in data set [12] was determined as 95%. For the same molecule, the inhibition at 100 µM in data set [1] amounted to 97%.

The values are drawn from ChEMBL document CHEMBL1817608, “Synthesis and anti-inflammatory effects of a series of novel 7-hydroxycoumarin derivatives” (Eur J Med Chem, 2011).
